Legend:
[1] = target: Melanocortin receptor 3 (Mus musculus, UniProt P33033); assay: Effective concentration against mouse Melanocortin 3 receptor
Outline: (§1)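 HEK-293 cells stably expressing the mouse receptor (calcium phosphate transfection, G418 1 mg/mL selection) were transfected with 4 μg CRE/β-galactosidase reporter. EC50 came from nonlinear least-squares fit; at least three independent experiments.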

[2] = target: Melanocortin receptor 4 (Mus musculus, UniProt P56450); assay: Effective concentration against mouse melanocortin MC4 receptor; outline: as §1
Melanocortin receptor 4, sequence (P56450 whole entry): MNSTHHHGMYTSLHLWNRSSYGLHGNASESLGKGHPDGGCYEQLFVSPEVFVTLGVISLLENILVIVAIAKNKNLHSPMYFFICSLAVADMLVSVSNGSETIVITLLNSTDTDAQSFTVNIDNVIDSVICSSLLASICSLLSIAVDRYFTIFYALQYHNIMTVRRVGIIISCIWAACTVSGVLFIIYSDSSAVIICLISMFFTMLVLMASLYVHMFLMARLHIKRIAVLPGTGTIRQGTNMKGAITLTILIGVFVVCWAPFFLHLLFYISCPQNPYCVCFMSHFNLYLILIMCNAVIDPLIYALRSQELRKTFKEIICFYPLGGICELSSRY

Melanocortin receptor 3, sequence (P33033 whole entry): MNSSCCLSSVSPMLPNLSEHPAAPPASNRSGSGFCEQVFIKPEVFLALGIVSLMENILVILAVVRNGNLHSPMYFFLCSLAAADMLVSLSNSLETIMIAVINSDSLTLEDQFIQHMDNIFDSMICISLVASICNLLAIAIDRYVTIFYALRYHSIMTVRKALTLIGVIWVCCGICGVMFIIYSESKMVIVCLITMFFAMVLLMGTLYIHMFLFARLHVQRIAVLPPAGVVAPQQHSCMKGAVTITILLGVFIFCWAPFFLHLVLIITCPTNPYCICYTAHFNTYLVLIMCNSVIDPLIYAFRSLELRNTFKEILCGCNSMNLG

Row | Structure (SMILES) | Kd [1] [nM] | Kd [2] [nM]
1 | C[C@@H]1NC(=O)[C@@H](CC(N)=O)NC(=O)[C@H](Cc2ccccc2)NC(=O)[C@@H](Cc2ccccc2)NC(=O)[C@H](CCCNC(=N)N)NC(=O)[C@@H](NC(=O)[C@@H](N)Cc2ccc(O)cc2)CC(=O)NC(C(=O)NN[C@H](Cc2ccc(O)cc2)C(=O)C(N)=O)NC(=O)C(=O)[C@@H](Cc2ccccc2)NC1=O (stereo partly drawn) [Tyr-c[Asp-Arg-Phe-Phe-Asn-Ala-Phe-Dpr]-Tyr-NH2] | 2000 | 
2 | C[C@@H]1NC(=O)[C@H](CC(N)=O)NC(=O)[C@H](Cc2ccccc2)NC(=O)[C@H](Cc2ccccc2)NC(=O)[C@H](CCCNC(=N)N)NC(=O)[C@@H](NC(=O)[C@@H](N)Cc2ccc(O)cc2)CC(=O)NC[C@@H](C(=O)N[C@@H](Cc2ccc(O)cc2)C(N)=O)NC(=O)[C@H](Cc2ccccc2)NC1=O [Tyr-c[Asp-Arg-Phe-Phe-Asn-Ala-Phe-Dpr]-Tyr-NH2] |  | 1260

Reference: BindingDB's records for doi:10.1021/jm0303608 (University of Florida, 2004)
